Source: ChEMBL document CHEMBL1212871, “Lipophilic phenolic antioxidants: correlation between antioxidant profile, partition coefficients and redox properties” (Bioorg Med Chem, 2010)

How the values were obtained:
[1] = Redox potential at pH 7.3 by differential pulse and cyclic voltametry; assay type: physicochemical
Outline: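 Glassy carbon working electrode, potentials vs Ag/AgCl. 0.1 mM compound (diluted from 10 mM ethanol stock) in pH 7.3 phosphate supporting electrolyte, made from 0.2 M K2HPO4 and KH2PO4. Differential pulse voltammetry was run at 5 mV s^-1. Cyclic voltammetry was run at 50 mV s^-1, with scan rates of 10–100 mV s^-1 also examined.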

[2] = Antioxidant activity assessed as inhibition of AAPH-induced lipid peroxidation in liposomes measured as Trolox equivalent antioxidant capacity; assay type: functional; conditions: Liposome
Outline: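 Egg phosphatidylcholine LUVs (0.80 mM final) holding a radical-sensitive fluorescent probe were mixed with polyphenol (1.50, 7.50, 15.00 µM final; 1.5% ethanol) and shaken 10 min at 37 °C. Peroxidation was then started with 15.00 mM AAPH. Fluorescence (ex 360/40, em 460/40 nm) was read at 37 °C for 3 h. TEAC = (AUC compound − AUC control)/(AUC Trolox − AUC control). Run in duplicate.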

[3] = Antioxidant activity assessed as ratio of IC50 for Trolox to compound for ABTS radical scavenging activity after 5 mins by TEAC assay; assay type: functional
Outline: (§1)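 Six ethanolic compound solutions (1.5 × 10^-5 to 15 × 10^-5 M) were made in duplicate, and 20 µL of each was added to 180 µL ABTS•+ in quadruplicate. Absorbance was read every 5 min over 20 min; ethanol blank = 100% radical. Radical % against concentration at 5 or 20 min was fitted by second-degree polynomial through 100%. TEAC = Trolox IC50 / compound concentration giving 50% bleaching.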

[4] = Antioxidant activity assessed as ratio of IC50 for Trolox to compound for ABTS radical scavenging activity after 20 mins by TEAC assay; assay type: functional; outline: as §1
[5] = tested on: Radical scavenging activity; assay: Antioxidant activity assessed as ratio of IC50 for Trolox to compound for DPPH radical scavenging activity by TEAC assay; assay type: functional
Outline: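 DPPH• (180 µL) received 20 µL ethanolic compound, six concentrations of 1.5 × 10^-5 to 15 × 10^-5 M, prepared in duplicate and assayed in quadruplicate. Absorbance was read every minute for 10 min, then every 5 min for 50 min; ethanol blank = 100% radical. 60-min data were fitted by second-degree polynomial through 100%. TEAC = Trolox IC50 / compound concentration giving 50% bleaching.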

Compound | Redox potential [1] | Ratio [2] | Ratio IC50 [3] | Ratio IC50 [4] | Ratio IC50 [5]
CCCCCCOC(=O)CCc1ccc(O)c(OC)c1 [HEXYLHYDROFERULATE] | 0.434 V | 0.57 |  |  | 
CCCCCCOC(=O)/C=C/c1ccc(O)c(O)c1 [HEXYLCAFFEATE] | 0.175 V | 3.55 | 0.91 | 0.93 | 0.97
CCCCCCNC(=O)/C=C/c1ccc(O)c(OC)c1 [FERULOYLHEXYLAMIDE] | 0.322 V | 1.22 |  |  | 
CCCCCCNC(=O)/C=C/c1ccc(O)c(O)c1 [CAFFEOYLHEXYLAMIDE] | 0.162 V | 2.41 | 1.04 | 1.05 | 1.11
CCCCCCOC(=O)/C=C/c1ccc(O)c(OC)c1 [HEXYLFERULATE] | 0.328 V | 1.13 |  |  | 
CCCCCCNC(=O)CCc1ccc(O)c(OC)c1 [HYDROFERULOYLHEXYLAMIDE] | 0.388 V | 0.68 |  |  | 
COc1cc(CCC(=O)O)ccc1O [DIHYDROFERULIC ACID] | 0.41 V | 0.22 |  |  | 
COc1cc(/C=C/C(=O)O)ccc1O [FERULATE] | 0.35 V | 0.79 |  |  | 
CCCCCCOC(=O)CCc1ccc(O)c(O)c1 [HEXYLHYDROCAFFEATE] | 0.125 V | 3.49 | 0.96 | 0.96 | 0.99
O=C(O)/C=C/c1ccc(O)c(O)c1 [CAFFEIC ACID] | 0.183 V | 2.23 | 1.14 | 1.27 | 1.29
O=C(O)CCc1ccc(O)c(O)c1 [DIHYDROCAFFEIC ACID] | 0.139 V | 1.75 | 1.16 | 1.41 | 2.05
CCCCCCNC(=O)CCc1ccc(O)c(O)c1 [HYDROCAFFEOYLHEXYLAMIDE] | 0.125 V | 2.08 | 1.01 | 1.02 | 1
